# Results taken from ChEMBL document CHEMBL3259728, “Design, synthesis and biological evaluation of some novel substituted quinazolines as antitumor agents” (2014).
# Legend:
# Format in all cases: functional
# SK-OV-3 = assay: Growth inhibition of human SKOV3 cells assessed as cell growth at 10^-4 M after 48 hrs by SRB assay; conditions: SK-OV-3, 48 h, read-out: Activity
# CCRF-CEM [1] = assay: Cytotoxicity against human CCRF-CEM cells after 48 hrs by SRB assay
# Outline: (§1)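 NCI 60-cell-line panel of human tumour lines from nine cancer types. Continuous 48 h exposure at five 10-fold dilutions from 10^-4 to 10^-8 M, with 5-FU as positive control. SRB protein stain read spectrophotometrically at time zero, untreated control and each concentration. GI50, TGI and LC50 were derived from the [(Ti−Tz)/(C−Tz)]×100 growth relations, and out-of-range values are given as > or < the tested limits.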
# HCT-116 = assay: Growth inhibition of human HCT116 cells assessed as cell growth at 10^-4 M after 48 hrs by SRB assay; conditions: HCT-116, 48 h, read-out: Activity
# HOP-62 [2] = assay: Growth inhibition of human HOP62 cells assessed as cell growth at 10^-5 M after 48 hrs by SRB assay; conditions: HOP-62, 48 h, read-out: Activity
# MDA-MB-468 = assay: Cytotoxicity against human MDA-MB-468 cells after 48 hrs by SRB assay; conditions: MDA-MB-468, 48 h; outline: as §1
# KM12 [3] = assay: Growth inhibition of human KM12 cells assessed as cell growth at 10^-7 M after 48 hrs by SRB assay; conditions: KM12, 48 h, read-out: Activity
# [4] = Growth inhibition of human OVCAR8 cells assessed as cell growth at 10^-6 M after 48 hrs by SRB assay; conditions: OVCAR-8, 48 h, read-out: Activity
# SNB-75 = assay: Growth inhibition of human SNB75 cells assessed as cell growth at 10^-6 M after 48 hrs by SRB assay; conditions: SNB-75, 48 h, read-out: Activity
# [5] = Cytotoxicity against human Hs578T cells after 48 hrs by SRB assay; conditions: Hs-578T; outline: as §1
# [6] = Growth inhibition of human OVCAR4 cells assessed as cell growth at 10^-5 M after 48 hrs by SRB assay; conditions: OVCAR-4, 48 h, read-out: Activity
# SK-MEL-5 [7] = assay: Growth inhibition of human SK-MEL-5 cells assessed as cell growth at 10^-7 M after 48 hrs by SRB assay; conditions: SK-MEL-5, 48 h, read-out: Activity
# SR [8] = assay: Cytotoxicity against human SR cells after 48 hrs by SRB assay; outline: as §1
# SR [9] = assay: Growth inhibition of human SR cells assessed as cell growth at 10^-4 M after 48 hrs by SRB assay; conditions: read-out: Activity
# [10] = Growth inhibition of human UACC257 cells assessed as cell growth at 10^-6 M after 48 hrs by SRB assay; conditions: UACC-257, 48 h, read-out: Activity
# [11] = Growth inhibition of human EKVX cells assessed as cell growth at 10^-6 M after 48 hrs by SRB assay; conditions: read-out: Activity
# ACHN = assay: Growth inhibition of human ACHN cells assessed as cell growth at 10^-7 M after 48 hrs by SRB assay; conditions: read-out: Activity
# Outline: (§2)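 Five-dose NCI panel protocol. Each dose (10^-4 to 10^-8 M, 10-fold steps) was given as 48 h continuous exposure, and protein was measured by SRB staining. Percentage growth at each level is [(Ti−Tz)/(C−Tz)]×100, where Tz is time-zero absorbance and C is untreated control.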
# SK-MEL-5 [12] = assay: Growth inhibition of human SK-MEL-5 cells assessed as cell growth at 10^-6 M after 48 hrs by SRB assay; conditions: SK-MEL-5, 48 h, read-out: Activity
# [13] = Growth inhibition of human UACC62 cells assessed as cell growth at 10^-4 M after 48 hrs by SRB assay; conditions: UACC-62, 48 h, read-out: Activity
# U-251 = assay: Growth inhibition of human U251 cells assessed as cell growth at 10^-5 M after 48 hrs by SRB assay; conditions: U-251, 48 h, read-out: Activity
# CCRF-CEM [14] = assay: Growth inhibition of human CCRF-CEM cells assessed as cell growth at 10^-8 M after 48 hrs by SRB assay; conditions: read-out: Activity; outline: as §2
# T47D = assay: Growth inhibition of human T47D cells assessed as cell growth at 10^-5 M after 48 hrs by SRB assay; conditions: read-out: Activity
# MCF7 = assay: Growth inhibition of human MCF7 cells assessed as cell growth at 10^-4 M after 48 hrs by SRB assay; conditions: MCF7, 48 h, read-out: Activity
# [15] = Growth inhibition of human OVCAR4 cells assessed as cell growth at 10^-8 M after 48 hrs by SRB assay; conditions: OVCAR-4, 48 h, read-out: Activity
# NCI-H460 = assay: Growth inhibition of human NCI-H460 cells assessed as cell growth at 10^-8 M after 48 hrs by SRB assay; conditions: NCI-H460, 48 h, read-out: Activity
# HOP-62 [16] = assay: Growth inhibition of human HOP62 cells assessed as cell growth at 10^-7 M after 48 hrs by SRB assay; conditions: HOP-62, 48 h, read-out: Activity
# COLO 205 = assay: Growth inhibition of human COLO205 cells assessed as cell growth at 10^-8 M after 48 hrs by SRB assay; conditions: COLO 205, 48 h, read-out: Activity; outline: as §2
# Malme-3M = assay: Growth inhibition of human MALME-3M cells assessed as cell growth at 10^-4 M after 48 hrs by SRB assay; conditions: read-out: Activity
# [17] = Growth inhibition of human SF539 cells assessed as cell growth at 10^-7 M after 48 hrs by SRB assay; conditions: SF-539, 48 h, read-out: Activity
# KM12 [18] = assay: Growth inhibition of human KM12 cells assessed as cell growth at 10^-4 M after 48 hrs by SRB assay; conditions: KM12, 48 h, read-out: Activity
# K562 = assay: Cytotoxicity against human K562 cells after 48 hrs by SRB assay; conditions: K562, 48 h; outline: as §1
# [19] = Growth inhibition of human HCT15 cells assessed as cell growth at 10^-5 M after 48 hrs by SRB assay; conditions: HCT-15, 48 h, read-out: Activity
# NCI-H322M = assay: Growth inhibition of human NCI-H322M cells assessed as cell growth at 10^-8 M after 48 hrs by SRB assay; conditions: read-out: Activity
# [20] = read-out: LC50 (the source's name)
# [21] = read-out: pLC50 (the source's name) (converted)
smiles,measurement,setting,value
Cc1ccc(-c2nc3ccc(Cl)cc3c(=O)n2/N=C/c2ccccc2)cc1,growth at 100 µM,SK-OV-3,-37%
same,GI50,CCRF-CEM [1]; read-out: GI50,> 100 µM
same,CC50,CCRF-CEM [1]; [20],> 100 µM
same,TGI,CCRF-CEM [1]; read-out: TGI,> 100 µM
same,GI50,CCRF-CEM [1]; read-out: pGI50 (converted),> 100 µM
same,CC50,CCRF-CEM [1]; [21],> 100 µM
same,TGI,CCRF-CEM [1]; read-out: pTGI,> 100 µM
same,growth at 100 µM,HCT-116,21%
same,growth at 10 µM,HOP-62 [2],36%
same,GI50,MDA-MB-468; read-out: GI50,57.6 µM
same,LC50,MDA-MB-468; read-out: LC50,> 100 µM
same,TGI,MDA-MB-468; read-out: TGI,> 100 µM
same,GI50,MDA-MB-468; read-out: pGI50 (converted),57.5 µM
same,LC50,MDA-MB-468; read-out: pLC50 (converted),> 100 µM
same,TGI,MDA-MB-468; read-out: pTGI,> 100 µM
same,growth at 0.1 µM,KM12 [3],97%
same,growth at 1 µM,[4],89%
same,growth at 1 µM,SNB-75,64%
same,GI50,[5]; read-out: GI50,2.62 µM
same,LC50 (concentration giving 50% net cell kill),[5]; read-out: LC50,> 100 µM
same,TGI,[5]; read-out: TGI,17.2 µM
same,GI50,[5]; read-out: pGI50 (converted),2.63 µM
same,LC50 (concentration giving 50% net cell kill),[5]; read-out: pLC50 (converted),> 100 µM
same,TGI,[5]; read-out: pTGI (converted),17.4 µM
same,growth at 10 µM,[6],23%
same,growth at 0.1 µM,SK-MEL-5 [7],92%
same,GI50,SR [8]; read-out: GI50,> 100 µM
same,CC50,SR [8]; [20],> 100 µM
same,TGI,SR [8]; read-out: TGI,> 100 µM
same,GI50,SR [8]; read-out: pGI50 (converted),> 100 µM
same,CC50,SR [8]; [21],> 100 µM
same,TGI,SR [8]; read-out: pTGI,> 100 µM
same,growth at 100 µM,SR [9],62%
same,growth at 1 µM,[10],97%
same,growth at 1 µM,[11],76%
same,growth at 0.1 µM,ACHN,88%
same,growth at 1 µM,SK-MEL-5 [12],77%
same,growth at 100 µM,[13],32%
same,growth at 10 µM,U-251,32%
same,growth at 0.01 µM,CCRF-CEM [14],98%
same,growth at 10 µM,T47D,14%
same,growth at 100 µM,MCF7,38%
same,growth at 0.01 µM,[15],95%
same,growth at 0.01 µM,NCI-H460,100%
same,growth at 0.1 µM,HOP-62 [16],89%
same,growth at 0.01 µM,COLO 205,103%
same,growth at 100 µM,Malme-3M,42%
same,growth at 0.1 µM,[17],97%
same,growth at 100 µM,KM12 [18],63%
same,GI50,K562; read-out: GI50,> 100 µM
same,LC50,K562; read-out: LC50,> 100 µM
same,TGI,K562; read-out: TGI,> 100 µM
same,GI50,K562; read-out: pGI50 (converted),> 100 µM
same,LC50,K562; read-out: pLC50 (converted),> 100 µM
same,TGI,K562; read-out: pTGI,> 100 µM
same,growth at 10 µM,[19],79%
same,growth at 0.01 µM,NCI-H322M,87%
